Source: ChEMBL document CHEMBL1146358, “ANN-QSAR model for selection of anticancer leads from structurally heterogeneous series of compounds” (Eur J Med Chem, 2007)
Converted amounts (≈) assume the structure as drawn.

Legend:
Format in all cases: functional, cell-based
[1] = Growth inhibition of human CEM/0 cells; conditions: CCRF-CEM
Outline: (§1)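 Cells grown with test compound for 72 h at 37 C in humidified CO2-controlled atmosphere; cells counted by Coulter counter at end of incubation; IC50 = concentration reducing number of living cells by 50%.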

[2] = Growth inhibition of mouse L1210/0 cells
Outline: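 Cells grown with test compound for 48 h at 37 C in humidified CO2-controlled atmosphere; cells counted by Coulter counter at end of incubation; IC50 = concentration reducing number of living cells by 50%.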

[3] = Growth inhibition of human Molt4/C8 cells; conditions: MOLT-4; outline: as §1

Row | Compound | IC50 [1] [µg/mL] | IC50 [2] [µg/mL] | IC50 [3] [µg/mL]
1 | Cc1cn(C2CCCC2)c(=O)[nH]c1=O | 138 (≈ 710 µM) | 85.2 (≈ 439 µM) | 98.8 (≈ 509 µM)
2 | O=c1[nH]c(=O)n(C2CCCC2)cc1F | 66 (≈ 333 µM) | 35.1 (≈ 177 µM) | 78.1 (≈ 394 µM)
3 | O=c1[nH]c(=O)n(C2CCCC2)cc1Cl | 82 (≈ 382 µM) | 103 (≈ 480 µM) | 81.3 (≈ 379 µM)
4 | O=c1[nH]c(=O)n(C2CCCC2)cc1Br | 37.1 (≈ 143 µM) | 50.3 (≈ 194 µM) | 97.2 (≈ 375 µM)
5 | O=c1[nH]c(=O)n(C2CCCC2)cc1I | 60.9 (≈ 199 µM) | 98.8 (≈ 323 µM) | 53.2 (≈ 174 µM)
6 | O=c1ccn(C2CCCC2)c(=O)[nH]1 | 80 (≈ 444 µM) | 66.3 (≈ 368 µM) | 108 (≈ 599 µM)
